The text below walks through data of ChEMBL document CHEMBL2040797, “Synthesis of benzimidazoles bearing oxadiazole nucleus as anticancer agents” (2012).

Holding throughout (format): functional
Test [1] relates to M14. The test is described as follows: Growth inhibition of human M14 cells at 10 uM after 48 hrs by sulforhodamine B assay. To be noted: M14, 48 h, read-out: GI. The method in brief: (§1)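 NCI one-dose primary screen at 10 (printed mM) across the 60-line panel. Cells in RPMI 1640 with 5% FBS and 2 mM L-glutamine, plated at 5000–40,000 cells/well and incubated 24 h before dosing. Exposure 48 h at 37 °C, 5% CO2. Adherent cells were fixed with cold TCA, suspension cells fixed after settling. SRB stain, absorbance 515 nm. Reported as percent growth of treated cells relative to control.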
On the technique in general: In SRB staining, fixed cells bind dye roughly in proportion to their protein.

Test [2] deals with MDA-MB-435. The test can be described thus: Growth inhibition of human MDA-MB-435 cells at 10 uM after 48 hrs by sulforhodamine B assay. Conditions: MDA-MB-435, 48 h, read-out: GI. The method in brief: as §1
For test [3], the system named is NCI-H23. The test can be described thus: Cytotoxicity against human NCI-H23 cells after 48 hrs by sulforhodamine B assay. To be noted: NCI-H23, 48 h. The method in brief:
(§2)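 NCI 60-panel screen. Cells were grown in RPMI 1640 with 5% FBS and L-glutamine and plated at 5000–40,000 cells/well according to doubling time. They were preincubated 24 h at 37 °C, 5% CO2, then exposed 48 h to five 10-fold dilutions. Adherent cells were fixed with cold TCA, final 10%; suspension cells were fixed after settling. Cells were stained with 0.4% SRB and read at 515 nm. Tz/C/Ti growth curves gave GI50, TGI and LC50.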

The subject of test [4] is OVCAR-3. The test is described as follows: Cytotoxicity against human OVCAR3 cells after 48 hrs by sulforhodamine B assay. Conditions: OVCAR-3, 48 h. Summed up:
as §2

Test [5] has as its system NCI/ADR-RES. The test is described as follows: Cytotoxicity against human NCI/ADR-RES cells after 48 hrs by sulforhodamine B assay. The method in brief: as §2
Test [6] relates to UO-31. The test can be described thus: Cytotoxicity against human UO31 cells after 48 hrs by sulforhodamine B assay. To be noted: UO-31, 48 h. Summed up: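 NCI 60 panel five-dose screen. Cells in RPMI 1640 with 5% FBS and 2 mM L-glutamine, plated at 5000–40,000 cells/well and preincubated 24 h. Compounds were tested at five 10-fold concentrations (0.01–100) for 48 h at 37 °C, 5% CO2. Cells were fixed with TCA and stained with SRB, absorbance 515 nm. GI50, TGI and LC50 were taken from % growth curves against time-zero and control.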

The mark [7] stands for this setting: read-out: LC50 (the source's name).

Each structure is given as a SMILES string.

As to `O=C(CCc1nnc(-c2ccc(Cl)cc2Cl)o1)c1nc2ccccc2[nH]1`, the inhibition of growth at 10 µM was determined as 44.2% in test [1] and 101% in test [2]. The GI50 turned out to be 3.23 µM in test [3], 5.63 µM in test [4], 5.4 µM in test [5] and 6.71 µM in test [6]. For the same compound, the concentration for total growth inhibition (TGI) worked out at 63.2 µM in test [3], 24.8 µM in test [4], 100 µM in test [5] and 32.9 µM in test [6]. The CC50 in test [3] (setting [7]) was 100 µM; in test [4] (setting [7]), 90.7 µM; in test [5] (setting [7]), 100 µM; in test [6] (setting [7]) it was 100 µM.

A word on the GI50: it is the concentration giving 50% growth inhibition. As usually defined, the TGI is the concentration giving total growth inhibition. A higher TGI goes with lower sensitivity of the cells.
